Columns and labels:
[1] = system: CCRF-CEM; test: Antiproliferative activity against human CEM cells after 2 days; format: functional, cell-based; conditions: 48 h
Outline: (§1)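 Cells suspended at 300,000–500,000 cells/mL of culture medium and mixed 1:1 with dilutions of compound. Incubated 2 days at 37 °C, then cell number counted with a Coulter counter. IC50 is the concentration giving 50% inhibition of proliferation. Values are means from dose–response curves of at least three independent experiments.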

[2] = system: HeLa; test: Antiproliferative activity against human HeLa cells after 2 days; format: functional, cell-based; conditions: 48 h; outline: as §1
[3] = organism: Bos taurus; test: Displacement of [3H]colchicine from bovine brain tubulin at 1 uM
Outline: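 Bovine brain tubulin (1 µM) incubated with compound at 1 µM and [³H]colchicine at 5 µM. Result is reported as percent inhibition of colchicine binding.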

[4] = system: MOLT-4; test: Antiproliferative activity against human MOLT4 cells after 2 days; format: functional, cell-based; conditions: MOLT-4, 48 h; outline: as §1
[5] = system: K562; test: Cell cycle arrest in human K562 cells assessed as accumulation at G0/G1 phase at 1.0 uM after 24 hrs by flow cytometry; format: functional
[6] = Inhibition of bovine brain tubulin polymerization for 20 mins; design: species or system Bos taurus
Outline: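 Bovine brain tubulin (10 µM) preincubated with varying compound concentrations in glutamate buffer at 30 °C, then cooled to 0 °C. GTP added and mixtures warmed to 30 °C in cuvettes while assembly was followed by turbidity. IC50 is the concentration that halves the extent of assembly after 20 min.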

[7] = system: K562; test: Cell cycle arrest in human K562 cells assessed as accumulation at S phase at 1.0 uM after 24 hrs by flow cytometry; format: functional
[8] = system: FM3A; test: Antiproliferative activity against mouse FM3A cells after 2 days; format: functional, cell-based; conditions: 48 h; outline: as §1
[9] = system: K562; test: Cell cycle arrest in human K562 cells assessed as accumulation at G2/M phase at 1.0 uM after 24 hrs by flow cytometry; format: functional
[10] = system: L1210; test: Antiproliferative activity against mouse L1210 cells after 2 days; format: functional, cell-based; conditions: L1210, 48 h; outline: as §1
[11] = system: K562; test: Cell cycle arrest in human K562 cells assessed as accumulation at S phase at 1.4 uM after 24 hrs by flow cytometry; format: functional
[12] = system: K562; test: Cell cycle arrest in human K562 cells assessed as accumulation at G0/G1 phase at 1.4 uM after 24 hrs by flow cytometry; format: functional
[13] = system: K562; test: Cell cycle arrest in human K562 cells assessed as accumulation at G2/M phase at 1.4 uM after 24 hrs by flow cytometry; format: functional
[14] = system: K562; test: Cell cycle arrest in human K562 cells assessed as accumulation at G0/G1 phase at 2.1uM after 24 hrs by flow cytometry; format: functional
[15] = system: K562; test: Cell cycle arrest in human K562 cells assessed as accumulation at S phase at 2.1uM after 24 hrs by flow cytometry; format: functional
[16] = system: K562; test: Cell cycle arrest in human K562 cells assessed as accumulation at G2/M phase at 2.1 uM after 24 hrs by flow cytometry; format: functional
[17] = system: K562; test: Cell cycle arrest in human K562 cells assessed as accumulation at G0/G1 phase at 2.2 uM after 24 hrs by flow cytometry; format: functional
[18] = system: K562; test: Cell cycle arrest in human K562 cells assessed as accumulation at S phase at 2.2 uM after 24 hrs by flow cytometry; format: functional
[19] = system: K562; test: Cell cycle arrest in human K562 cells assessed as accumulation at G2/M phase at 2.2 uM after 24 hrs by flow cytometry; format: functional
[20] = system: K562; test: Cell cycle arrest in human K562 cells assessed as accumulation at G0/G1 phase at 1.7 uM after 24 hrs by flow cytometry; format: functional
[21] = system: K562; test: Cell cycle arrest in human K562 cells assessed as accumulation at G2/M phase at 1.7 uM after 24 hrs by flow cytometry; format: functional
[22] = system: K562; test: Cell cycle arrest in human K562 cells assessed as accumulation at S phase at 1.7 uM after 24 hrs by flow cytometry; format: functional
[23] = system: K562; test: Cell cycle arrest in human K562 cells assessed as accumulation at G2/M phase at 1.5 uM after 24 hrs by flow cytometry; format: functional
[24] = system: K562; test: Cell cycle arrest in human K562 cells assessed as accumulation at S phase at 1.5 uM after 24 hrs by flow cytometry; format: functional
[25] = system: K562; test: Cell cycle arrest in human K562 cells assessed as accumulation at G0/G1 phase at 1.5 uM after 24 hrs by flow cytometry; format: functional
[26] = system: K562; test: Cell cycle arrest in human K562 cells assessed as accumulation at G2/M phase at 4.0 uM after 24 hrs by flow cytometry; format: functional
[27] = system: K562; test: Cell cycle arrest in human K562 cells assessed as accumulation at G0/G1 phase at 4.0 uM after 24 hrs by flow cytometry; format: functional
[28] = system: K562; test: Cell cycle arrest in human K562 cells assessed as accumulation at S phase at 4.0 uM after 24 hrs by flow cytometry; format: functional
[29] = system: K562; test: Cell cycle arrest in human K562 cells assessed as accumulation at G2/M phase at 1.3 uM after 24 hrs by flow cytometry; format: functional
[30] = system: K562; test: Cell cycle arrest in human K562 cells assessed as accumulation at G0/G1phase at 1.3 uM after 24 hrs by flow cytometry; format: functional
[31] = system: K562; test: Cell cycle arrest in human K562 cells assessed as accumulation at S phase at 1.3 uM after 24 hrs by flow cytometry; format: functional

Row | Compound | IC50 [1] [nM] | IC50 [2] [nM] | inhibition [3] [%] | IC50 [4] [nM] | IC50 [6] [nM] | IC50 [10] [nM] | IC50 [8] [nM] | further results
1 | COc1ccc(-c2ccc(C(=O)c3cc(OC)c(OC)c(OC)c3)s2)cc1OC | 540 | 500 | 28 | 380 | 3000 | 520 | 960 | Activity [14]: 16%; Activity [15]: 27%; Activity [16]: 57%
2 | COc1cc(C(=O)c2ccc(-c3ccsc3)s2)cc(OC)c1OC | 1300 | 1100 | – | 370 | – | 1300 | 1800 | –
3 | COc1cc(C(=O)c2ccc(-c3cccc([N+](=O)[O-])c3)s2)cc(OC)c1OC | 1800 | 1400 | – | 1700 | – | 2100 | 2400 | –
4 | COc1cc(C(=O)/C=C/c2ccc(F)cc2)cc(OC)c1OC | > 10000 | > 10000 | – | > 10000 | – | > 10000 | > 10000 | –
5 | COc1cc(C(=O)c2ccc(-c3cccs3)s2)cc(OC)c1OC | 430 | 470 | 82 | 300 | 800 | 530 | 460 | Activity [20]: 8%; Activity [21]: 75%; Activity [22]: 17%
6 | COc1ccc(/C=C/C(=O)c2cc(OC)c(OC)c(OC)c2)cc1OC | 1900 | 2000 | – | 3100 | – | 8100 | 10000 | –
7 | COc1ccccc1-c1ccc(C(=O)c2cc(OC)c(OC)c(OC)c2)s1 | 370 | 160 | 74 | 180 | 1300 | 510 | 440 | Activity [23]: 62%; Activity [24]: 31%; Activity [25]: 12%
8 | COc1cc(C(=O)/C=C/c2ccccc2)cc(OC)c1OC | > 10000 | > 10000 | – | > 10000 | – | > 10000 | > 10000 | –
9 | COc1ccc(/C=C\c2cc(OC)c(OC)c(OC)c2)cc1O [COMBRETASTATIN A4] | – | – | – | – | 1400 | – | – | –
10 | COc1ccc(/C=C/C(=O)c2cc(OC)c(OC)c(OC)c2)cc1 | 1500 | 1300 | – | 1400 | – | 2800 | 8400 | –
11 | COc1ccc(-c2ccc(C(=O)c3cc(OC)c(OC)c(OC)c3)s2)cc1 | 2200 | 1000 | – | 460 | – | 2300 | 2400 | –
12 | COc1cccc(/C=C/C(=O)c2cc(OC)c(OC)c(OC)c2)c1 | 2200 | 3700 | – | 3100 | – | 4300 | 11000 | –
13 | COc1cc(C(=O)/C=C/c2ccc(Cl)cc2)cc(OC)c1OC | > 10000 | > 10000 | – | > 10000 | – | > 10000 | > 10000 | –
14 | COc1cc(C(=O)c2ccc(-c3ccc([N+](=O)[O-])cc3)s2)cc(OC)c1OC | > 10000 | > 10000 | – | > 10000 | – | > 10000 | > 10000 | –
15 | COc1ccccc1/C=C/C(=O)c1cc(OC)c(OC)c(OC)c1 | 1800 | 1400 | – | 1900 | – | 2100 | 7900 | –

Continued, in another order:

Row | IC50 [1] [nM] | IC50 [2] [nM] | inhibition [3] [%] | IC50 [4] [nM] | IC50 [6] [nM] | IC50 [10] [nM] | Compound | IC50 [8] [nM] | further results
16 | 480 | 1400 | 66 | 330 | 2000 | 520 | COc1cc(C(=O)c2ccc(-c3ccccc3F)s2)cc(OC)c1OC | 870 | Activity [5]: 8%; Activity [7]: 11%; Activity [9]: 81%
17 | 360 | 410 | 74 | 380 | 800 | 490 | COc1cc(C(=O)c2ccc(-c3ccc(C)cc3)s2)cc(OC)c1OC | 470 | Activity [11]: 7%; Activity [12]: 8%; Activity [13]: 85%
18 | 490 | 1600 | – | 1000 | – | 750 | COc1cc(C(=O)c2ccc(-c3ccccc3Cl)s2)cc(OC)c1OC | 1700 | –
19 | 560 | 300 | 66 | 400 | 1100 | 590 | COc1cc(C(=O)c2ccc(-c3ccc(F)cc3)s2)cc(OC)c1OC | 1100 | Activity [17]: 48%; Activity [18]: 31%; Activity [19]: 21%
20 | 2100 | 1700 | – | 1200 | – | 2400 | COc1cc(C(=O)c2ccc(-c3cccc(F)c3)s2)cc(OC)c1OC | 5600 | –
21 | 2300 | 1500 | – | 1300 | – | 2200 | COc1cc(C(=O)c2ccc(-c3ccc(Cl)cc3)s2)cc(OC)c1OC | 4600 | –
22 | 1200 | 1600 | 49 | 600 | 1700 | 2200 | COc1cc(C(=O)c2ccc(-c3ccccc3C)s2)cc(OC)c1OC | 2100 | Activity [26]: 85%; Activity [27]: 15%; Activity [28]: 23%
23 | 480 | 310 | 74 | 400 | 1500 | 560 | COc1cc(C(=O)c2ccc(-c3ccccc3)s2)cc(OC)c1OC | 460 | Activity [29]: 18%; Activity [30]: 34%; Activity [31]: 48%
24 | 2000 | 1400 | – | 1800 | – | 2500 | COc1cccc(-c2ccc(C(=O)c3cc(OC)c(OC)c(OC)c3)s2)c1 | 2400 | –
